We go through seven molecules from ChEMBL document CHEMBL4392826, “Prototyping kinase inhibitor-cytotoxin anticancer mutual prodrugs activated by tumour hypoxia: A chemical proof of concept study” (Bioorg Med Chem Lett, 2019).

One may read the IC50 as the concentration that gives 50% inhibition.

The subject of data set [1] is MDA-MB-468. Briefly: Cytotoxicity against human MDA-MB-468 cells incubated for 4 hrs under aerobic condition followed by compound washout and measured after 5 days by SRB assay. Format: cell-based. Summed up: (§1)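 Antiproliferative IC50 in MDA-MB-468 triple-negative breast or SW620 colon cancer cells, exposed under aerobic or anoxic conditions; mean ± std dev, n = 3.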
On the technique in general: Sulforhodamine B stains cellular protein and so reports cell mass.

The subject of data set [2] is MDA-MB-468. Briefly: Cytotoxicity against human MDA-MB-468 cells incubated for 4 hrs under hypoxic condition followed by compound washout and measured after 5 days by SRB assay. The class given is functional, cell-based. The procedure, abridged: as §1
Data set [3] can be described thus: Ratio of test compound IC50 to melphalan IC50 for human MDA-MB-468 cells incubated for 4 hrs under aerobic condition followed by compound washout and measured after 5 days by SRB assay. The class given is ADME, cell-based. To be noted: read-out: Ratio IC50. The procedure, abridged: (§2)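 Deactivation ratio: aerobic IC50 of the prodrug divided by the aerobic IC50 of the parent control cytotoxin, in the same cell line (MDA-MB-468 or SW620).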

The subject of data set [4] is MDA-MB-468. Description: Selectivity ratio of IC50 for human MDA-MB-468 cells under aerobic condition to IC50 for human MDA-MB-468 cells under hypoxic condition. The procedure, abridged:
(§3)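 Hypoxic cytotoxicity ratio: aerobic IC50 divided by anoxic IC50 in the same cell line (MDA-MB-468 or SW620).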

In data set [5] the test system is SW-620. Description: Cytotoxicity against human SW620 cells incubated for 4 hrs under aerobic condition followed by compound washout and measured after 5 days by SRB assay. The class given is cell-based. The procedure, abridged:
as §1

For data set [6], the system named is SW-620. Briefly: Cytotoxicity against human SW620 cells incubated for 4 hrs under hypoxic condition followed by compound washout and measured after 5 days by SRB assay. Format: functional, cell-based. Summed up:
as §1

Data set [7] can be described thus: Ratio of test compound IC50 to melphalan IC50 for human SW620 cells incubated for 4 hrs under aerobic condition followed by compound washout and measured after 5 days by SRB assay. To be noted: read-out: Ratio IC50. The class given is ADME, cell-based, SW-620. The procedure, abridged:
as §2

In data set [8] the test system is SW-620. Briefly: Selectivity ratio of IC50 for human SW620 cells under aerobic condition to IC50 for human SW620 cells under hypoxic condition. Summed up: as §3
Data set [9] in a line: Aqueous solubility of the compound. As to conditions: buffer. The class given is physicochemical.
Data set [10] can be described thus: Ratio of test compound IC50 to floxuridine IC50 for human MDA-MB-468 cells incubated for 4 hrs under aerobic condition followed by compound washout and measured after 5 days by SRB assay. Format: ADME, cell-based. As to conditions: read-out: Ratio IC50. The procedure, abridged: (§4)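 Deactivation ratio: aerobic antiproliferative IC50 of the prodrug divided by aerobic IC50 of the parent cytotoxin control (floxuridine). IC50 values were means ± std dev, n = 3, determined in MDA-MB-468 triple-negative breast or SW620 colon cancer cells.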

The nature of data set [11]: Ratio of test compound IC50 to floxuridine IC50 for human SW620 cells incubated for 4 hrs under aerobic condition followed by compound washout and measured after 5 days by SRB assay. The class given is ADME, cell-based, SW-620. To be noted: read-out: Ratio IC50. The procedure, abridged:
as §4

The nature of data set [12]: Electrochemical behavior of the compound assessed as one-elctron reduction potential at 50 uM in pH 7 deaerated phosphate buffered by pulse radiolysis.
The nature of data set [13]: Electrochemical behavior of the compound assessed as one-elctron reduction potential at 0.42 uM in tert-butanol by pulse radiolysis.

Structures are written as SMILES.

With `Cc1cc(C)c(/C=C(\C(=O)Nc2ccc(N(CCCl)CCCl)cc2)c2ccccc2[N+](=O)[O-])[nH]1`, the IC50 in the data set on MDA-MB-468 [1] worked out at 8.31 µM; in the data set with MDA-MB-468 [2], 7.38 µM; in the data set on SW-620 [5], 11.5 µM; in the data set on SW-620 [6] it was 12700 nM. Besides, the selectivity ratio at 4 h in [3] is 8.3; in data set [7], 6.3. Also, the “Ratio IC50” value in the data set on MDA-MB-468 [4] is 1.1; in the data set with SW-620 [8], <1. Moreover, the solubility result in data set [9] is “Insoluble”.

For the molecule `Cc1cc(C)c(/C=C(\C(=O)OC[C@H]2O[C@@H](n3cc(F)c(=O)[nH]c3=O)C[C@@H]2O)c2ccccc2[N+](=O)[O-])[nH]1`, the half-maximal inhibitory concentration (IC50) with MDA-MB-468 [1] turned out to be 83.9 µM; in the data set with MDA-MB-468 [2], 248 µM; in the data set on SW-620 [5] it was 18.7 µM; with SW-620 [6], 14000 nM. In addition, the figures for the selectivity ratio at 4 h in data set [10] and in data set [11] were 3.1 and 19.4, respectively. Further, the results for the “Ratio IC50” value in the data set with MDA-MB-468 [4] and with SW-620 [8] were <1 and 1.3, respectively. For the same molecule, the Activity in data set [12] was -509 mV.

With `Cc1cc(C)c(/C=C(\C(=O)Nc2ccc(N(CCO)CCO)cc2)c2ccccc2[N+](=O)[O-])[nH]1`, in data set [13], the Activity is -550 mV.

Take `Cn1c(COP(=O)(NCCBr)NCCBr)cnc1[N+](=O)[O-]` [EVOFOSFAMIDE]: the IC50 in the data set with MDA-MB-468 [1] came to 4.4 µM; with MDA-MB-468 [2], 0.0062 µM; in the data set on SW-620 [5], 20.6 µM; with SW-620 [6], 52 nM. In addition, the “Ratio IC50” value in the data set on MDA-MB-468 [4] worked out at 710; in the data set with SW-620 [8], 396.

`O=c1[nH]c(=O)n([C@H]2C[C@H](O)[C@@H](CO)O2)cc1F` [FLOXURIDINE]: the IC50 in the data set on MDA-MB-468 [1] is 27.4 µM; with MDA-MB-468 [2], 45.5 µM; in the data set on SW-620 [5], 0.96 µM; with SW-620 [6] it was 1480 nM. Moreover, the “Ratio IC50” value in the data set on MDA-MB-468 [4] and with SW-620 [8] was <1 each time.

For `N[C@@H](Cc1ccc(N(CCCl)CCCl)cc1)C(=O)O` [MELPHALAN], the IC50 with MDA-MB-468 [1] was 1 µM; with MDA-MB-468 [2], 0.81 µM; in the data set with SW-620 [5], 1.81 µM; with SW-620 [6] it was 1220 nM. The “Ratio IC50” value in the data set with MDA-MB-468 [4] was 1.2; in the data set with SW-620 [8], 1.5.

As for `Nc1n[n+]([O-])c2ccccc2[n+]1[O-]` [TIRAPAZAMINE], the half-maximal inhibitory concentration (IC50) is 105 µM with MDA-MB-468 [1], 1.3 µM with MDA-MB-468 [2], 91 µM in the data set with SW-620 [5] and 1200 nM with SW-620 [6]. For the same molecule, the entries for the “Ratio IC50” value with MDA-MB-468 [4] and in the data set on SW-620 [8] were 81 and 76, respectively.
